Source: ChEMBL document CHEMBL1154100, “Tetrahydroisoquinolines as dopaminergic ligands: 1-Butyl-7-chloro-6-hydroxy-tetrahydroisoquinoline, a new compound with antidepressant-like activity in mice” (Bioorg Med Chem, 2009)
pKi: −log10 of the molar value. Calls of active or inactive are those of the source. No cut-off for these calls is given here.

Columns and labels:
[1] = molecular target: Sodium-dependent dopamine transporter (Rattus norvegicus) (UniProt P23977); assay: Inhibition of DAT in Wistar rat striatal synaptosomes at 100 uM by [3H]dopamine uptake assay; type: subcellular; settings: Brain
Sequence of Sodium-dependent dopamine transporter (Rattus norvegicus) (P23977 whole entry): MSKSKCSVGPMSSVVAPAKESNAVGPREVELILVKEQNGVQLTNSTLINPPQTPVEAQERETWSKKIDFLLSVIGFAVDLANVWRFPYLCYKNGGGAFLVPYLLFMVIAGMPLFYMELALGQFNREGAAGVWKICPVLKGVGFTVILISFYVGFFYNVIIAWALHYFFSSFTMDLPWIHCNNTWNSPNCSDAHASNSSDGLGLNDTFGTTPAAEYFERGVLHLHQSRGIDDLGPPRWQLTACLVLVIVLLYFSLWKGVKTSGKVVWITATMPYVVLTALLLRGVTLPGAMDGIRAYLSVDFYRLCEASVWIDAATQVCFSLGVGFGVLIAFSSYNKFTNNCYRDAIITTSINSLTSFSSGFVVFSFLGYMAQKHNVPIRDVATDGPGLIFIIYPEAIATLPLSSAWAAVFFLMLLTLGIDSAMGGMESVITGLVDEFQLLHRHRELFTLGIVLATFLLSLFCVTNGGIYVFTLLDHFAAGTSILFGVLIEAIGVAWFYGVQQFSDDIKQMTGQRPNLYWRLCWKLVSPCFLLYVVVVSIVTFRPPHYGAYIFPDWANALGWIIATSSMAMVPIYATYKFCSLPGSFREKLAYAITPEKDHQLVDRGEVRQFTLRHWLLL
Method in brief: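 Synaptosomes were prepared from female Wistar rat striatum at 0–4 °C. Tissue was homogenized in 0.32 M sucrose, spun twice at 1000g for 10 min, and the pooled supernatants were spun at 16,000g for 30 min. The pellet was taken up in Krebs medium (pH 7.6, with glucose). Samples were preincubated for 10 min at 37 °C with pargyline, then given 0.5 nM final [³H]dopamine for 10 min. Uptake was stopped by ice-cold dilution and rapid fiberglass filtration.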

[2] = molecular target: D(2) dopamine receptor (Rattus norvegicus, UniProt P61169); assay: Displacement of [3H]raclopride from dopamine D2 receptor in Wistar rat striatal membrane by liquid scintillation counting; type: cell membranes, Striatum; settings: for Ki: read-out: pKi (converted)
Sequence of D(2) dopamine receptor (P61169 whole entry): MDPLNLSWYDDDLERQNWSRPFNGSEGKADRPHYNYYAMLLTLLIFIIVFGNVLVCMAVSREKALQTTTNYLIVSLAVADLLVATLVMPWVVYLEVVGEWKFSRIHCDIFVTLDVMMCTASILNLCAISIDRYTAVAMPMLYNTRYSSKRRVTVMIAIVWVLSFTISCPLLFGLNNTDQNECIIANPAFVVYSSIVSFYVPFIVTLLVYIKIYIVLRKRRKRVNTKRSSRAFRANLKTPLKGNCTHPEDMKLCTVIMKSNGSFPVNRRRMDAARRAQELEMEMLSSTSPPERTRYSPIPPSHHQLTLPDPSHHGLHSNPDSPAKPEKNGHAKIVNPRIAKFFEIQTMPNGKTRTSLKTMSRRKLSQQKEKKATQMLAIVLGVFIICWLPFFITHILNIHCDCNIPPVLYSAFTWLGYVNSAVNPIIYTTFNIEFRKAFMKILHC
Method in brief: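 Striata from female Wistar rats (200–220 g) were homogenized in 50 mM Tris-HCl (pH 7.4) and centrifuged twice at 49,000g for 15 min at 4 °C. Membranes were resuspended in Tris buffer containing 120 mM NaCl, 2 mM CaCl₂, 5 mM KCl, 1 mM MgCl₂ and 0.1% ascorbic acid (pH 7.4). Samples were filtered, washed with cold buffer and counted by scintillation. Ki was derived using a [³H]raclopride KD of 1,25 nM, from 3–6 determinations run in duplicate.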

[3] = organism: Rattus norvegicus; assay: Selectivity for Wistar rat dopamine D2 receptor over Wistar rat dopamine D1 receptor
[4] = molecular target: D(1A) dopamine receptor (Rattus norvegicus, UniProt P18901); assay: Displacement of [3H]SCH23390 from dopamine D1 receptor in Wistar rat striatal membrane by liquid scintillation counting; type: cell membranes, Striatum
Sequence of D(1A) dopamine receptor (P18901 whole entry): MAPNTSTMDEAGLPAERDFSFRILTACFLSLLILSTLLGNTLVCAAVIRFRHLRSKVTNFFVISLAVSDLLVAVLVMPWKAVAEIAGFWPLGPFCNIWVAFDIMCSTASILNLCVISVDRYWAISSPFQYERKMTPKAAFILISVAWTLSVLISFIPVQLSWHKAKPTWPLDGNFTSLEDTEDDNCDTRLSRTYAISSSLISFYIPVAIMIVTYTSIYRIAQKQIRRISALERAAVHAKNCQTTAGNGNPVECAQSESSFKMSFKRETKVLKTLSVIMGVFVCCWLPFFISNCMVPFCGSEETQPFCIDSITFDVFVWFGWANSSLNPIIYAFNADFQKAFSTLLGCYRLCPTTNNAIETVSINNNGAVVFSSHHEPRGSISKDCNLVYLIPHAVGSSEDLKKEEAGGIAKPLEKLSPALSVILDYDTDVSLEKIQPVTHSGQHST
Method in brief: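 Female Wistar rat striatum homogenized in 50 mM Tris-HCl pH 7.4, then washed twice at 49,000g. Membranes were resuspended in Tris-ions buffer (NaCl, CaCl2, KCl, MgCl2, 0.1% ascorbate). [3H]-SCH23390 displacement was read by filtration and scintillation counting. Ki was derived using KD 0.36 nM; 3–6 independent runs in duplicate, mean SEM.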

SMILES	Activity [1]	Ki [2] [nM]	fold change (FC) [3]	pKi [4]	pKi ([2]; read-out: Ki)
COc1cc2c(cc1Cl)CCNC2Cc1ccccc1 (stereo unspecified)	inactive	968	5	5.63	
O=C(CCCN1CCC(O)(c2ccc(Cl)cc2)CC1)c1ccc(F)cc1			20		
COc1cc2c(cc1Cl)CCNC2c1ccccc1 (stereo unspecified)	inactive	6140	1.2	5.22	
CCCCC1NCCc2cc(Cl)c(OC)cc21 (stereo unspecified)	inactive	780	20	4.76	

Next, values leading:

Activity [1]	Ki [2] [nM]	fold change (FC) [3]	pKi [4]	pKi ([2]; read-out: Ki)	SMILES
inactive	2140	0.3	6.09		COc1cc2c(cc1Cl)CCN(C)C2c1ccccc1 (stereo unspecified)
inactive	66.4	4.8	6.49	7.15	Oc1cc2c(cc1Cl)CCNC2Cc1ccccc1 (stereo unspecified)
inactive	504	0.07	7.39		CN1CCc2cc(Cl)c(O)cc2C1c1ccccc1 (stereo unspecified)
